pIC50: −log10 of the molar value. Active and inactive are the calls of the source.

In assay [1] the target is Pannexin-1 (Mus musculus) (UniProt Q9JIP4). Nature of the assay: Inhibition of mouse Panx-1 expressed in Xenopus laevis oocytes assessed as inhibition of membrane current cells held at -60 mV and voltage steps to +60 mV in presence of CBX at 50 uM measured by Whole cell voltage clamp assay relative to control. Conditions: Oocyte. It counts as cell-based. The essentials:
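Xenopus oocytes expressing Panx-1 were studied by two-electrode voltage clamp (3 M KCl electrodes) under continuous perfusion with OR2 Ringer, pH 7.5. Cells were held at −60 mV, with 5 s steps to +60 mV at 0.1 Hz. Compounds were screened at 50 µM and inhibition expressed as % of membrane current, n = 1–3 oocytes.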

Another assay addresses Pannexin-1 (Mus musculus, UniProt Q9JIP4). Nature of the assay: Inhibition of mouse Panx-1 expressed in Xenopus laevis oocytes assessed as inhibition of membrane current cells held at -60 mV and voltage steps to +60 mV in presence of CBX measured by Whole cell voltage clamp assay relative to control. Type of assay: cell-based, Oocyte. The essentials:
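Two-electrode voltage clamp of Panx-1-expressing Xenopus oocytes perfused with OR2, pH 7.5. Holding potential −60 mV, with repetitive 5 s steps to +60 mV at 0.1 Hz. Compound was applied at increasing concentrations to build dose–response curves and derive IC50.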

Assay [2] addresses T1, P2X purinoceptor 7 (Homo sapiens) (UniProt Q99572).
T1 sequence (whole entry): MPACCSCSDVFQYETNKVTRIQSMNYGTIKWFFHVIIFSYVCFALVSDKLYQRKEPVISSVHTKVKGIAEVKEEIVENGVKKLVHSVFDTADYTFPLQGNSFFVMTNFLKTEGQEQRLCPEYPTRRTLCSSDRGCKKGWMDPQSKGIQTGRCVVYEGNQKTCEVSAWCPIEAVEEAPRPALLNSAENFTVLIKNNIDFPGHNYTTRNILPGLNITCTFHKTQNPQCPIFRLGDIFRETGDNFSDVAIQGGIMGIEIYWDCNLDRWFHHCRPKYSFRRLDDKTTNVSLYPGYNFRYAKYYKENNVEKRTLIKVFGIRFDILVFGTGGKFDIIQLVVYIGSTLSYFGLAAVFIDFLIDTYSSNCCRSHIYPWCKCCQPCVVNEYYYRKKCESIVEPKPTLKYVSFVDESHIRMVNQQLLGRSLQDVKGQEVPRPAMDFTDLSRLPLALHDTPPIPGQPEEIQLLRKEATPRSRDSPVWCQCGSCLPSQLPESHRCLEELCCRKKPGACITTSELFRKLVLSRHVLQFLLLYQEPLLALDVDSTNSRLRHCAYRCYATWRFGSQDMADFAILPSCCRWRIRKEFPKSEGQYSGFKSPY
Nature of the assay: Inhibition of human P2X7R expressed in Xenopus laevis oocytes assessed as inhibition of BzATP-induced cell membrane current at 10 uM measured by Whole cell voltage clamp assay relative to control. It counts as cell-based. The settings on record: Oocyte.

Assay [3] has as its target Gap junction beta-1 protein (Homo sapiens) (UniProt P08034). Nature of the assay: Inhibition of wild type Cx32(E143) (unknown origin) expressed in Xenopus laevis oocytes assessed as at holding potential of -10 mV and stepped in 5 mV test pulses of 5 sec duration at 10 uM measured by Voltage clamp assay relative to control. Type of assay: cell-based. Conditions: Oocyte.

Assay [4] is filed under the species Mus musculus. Nature of the assay: Antiallodynic activity in oxaliplatin-induced neuropathy pain CD-1 mouse model assessed as reversal of enhancement of pain threshold at 0.3 nmol, IT measured after 45 mins by cold plate assay. Type of assay: functional, organism-based. Put shortly: (§1)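 Male CD-1 mice (22–25 g) given oxaliplatin 2.4 mg kg⁻¹ i.p. in 5% glucose on days 1–2, 5–9 and 12–14. Test agents were dissolved in saline and injected intrathecally (5 µl, L4–L5) at 0.1–1 nmol from day 14. Cold plate held at 4 °C. Latency to first paw lift/lick was recorded every 15 min.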

The species entered for assay [5] is Mus musculus. Nature of the assay: Antiallodynic activity in oxaliplatin-induced neuropathy pain CD-1 mouse model assessed as reversal of enhancement of pain threshold at 1 nmol, IT measured after 60 to 105 mins by cold plate assay. It counts as functional, organism-based. Conditions: time 60-105 min. Put shortly: as §1
Assay [6] relates to Mus musculus. Nature of the assay: Antiallodynic activity in oxaliplatin-induced neuropathy pain IT dosed CD-1 mouse model assessed as reversal of enhancement of pain threshold by measuring minimum effective dose measured 60 to 75 mins by cold plate assay. It counts as functional, organism-based. The settings on record: dose 0.3 nmol, time 60-75 min. Put shortly: (§2)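 Male CD-1 mice (22–25 g) were given oxaliplatin 2.4 mg kg−1 i.p. in 5% glucose on days 1–2, 5–9 and 12–14, with vehicle controls. Behavioural tests were done on day 15. Compounds in saline were injected intrathecally at L4–L5 at 0.1–1 nmol. Mice were placed on a 4 °C cold plate, and latency to the first hind-paw lifting or licking was recorded every 15 min.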

The species named for assay [7] is Mus musculus. Nature of the assay: Antiallodynic activity in oxaliplatin-induced neuropathy pain CD-1 mouse model assessed as reversal of enhancement of pain threshold at 1 nmol, IT measured after 45 to 90 mins by cold plate assay. Type of assay: functional, organism-based. Conditions: time 45-90 min. Put shortly: as §2
The species entered for assay [8] is Mus musculus. Nature of the assay: Antiallodynic activity in oxaliplatin-induced neuropathy pain CD-1 mouse model assessed as reversal of enhancement of pain threshold at 0.3 to 1 nmol, IT measured after 80 mins by cold plate assay. It counts as functional, organism-based. The settings on record: dose 0.3-1 nmol. Put shortly: as §1

Sequence of Pannexin-1 (Q9JIP4 whole entry, the tested form may be a part): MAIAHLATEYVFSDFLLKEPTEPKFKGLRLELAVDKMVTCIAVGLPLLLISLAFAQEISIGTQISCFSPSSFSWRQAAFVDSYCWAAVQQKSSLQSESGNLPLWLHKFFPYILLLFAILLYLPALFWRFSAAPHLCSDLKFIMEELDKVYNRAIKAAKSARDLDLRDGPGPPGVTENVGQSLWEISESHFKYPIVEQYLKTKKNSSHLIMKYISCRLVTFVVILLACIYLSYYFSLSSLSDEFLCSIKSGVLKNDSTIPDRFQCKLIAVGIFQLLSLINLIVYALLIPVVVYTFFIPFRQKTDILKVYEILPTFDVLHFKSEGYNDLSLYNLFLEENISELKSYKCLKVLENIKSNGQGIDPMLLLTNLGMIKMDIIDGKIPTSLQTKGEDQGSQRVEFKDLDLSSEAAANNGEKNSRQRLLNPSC
Sequence of Pannexin-1 (Mus musculus) (Q9JIP4 whole entry, the tested form may be a part): as above
Sequence of Gap junction beta-1 protein (Homo sapiens) (P08034 whole entry): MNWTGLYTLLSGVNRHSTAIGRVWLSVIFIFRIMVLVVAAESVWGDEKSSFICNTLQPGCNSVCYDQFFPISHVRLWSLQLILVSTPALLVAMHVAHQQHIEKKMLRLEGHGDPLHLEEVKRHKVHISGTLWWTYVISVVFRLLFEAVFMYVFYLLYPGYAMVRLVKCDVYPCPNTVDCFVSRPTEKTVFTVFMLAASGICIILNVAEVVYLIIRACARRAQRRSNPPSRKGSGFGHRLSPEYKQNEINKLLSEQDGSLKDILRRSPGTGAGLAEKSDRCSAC

Consider `O=C(O)c1cc2cc([N+](=O)[O-])ccc2n1CCCCCc1ccccc1`, for which the inhibition in assay [1] amounted to 58%.

As for `O=C(O)c1cc2cc(S(=O)(=O)N(Cc3ccccc3)Cc3ccccc3)ccc2n1CCc1ccccc1`, the inhibition in assay [1] worked out at 41.3%. On to `O=C(O)c1cn(Cc2ccccc2)c2ccc([N+](=O)[O-])cc12`, for which the inhibition in assay [1] amounted to 65%. For the same compound, on Pannexin-1, the pIC50 is 4.56. For `O=C(O)c1cc2cc([N+](=O)[O-])ccc2n1CCCc1ccccc1`, in that order: 65.5% and 4.64.

Regarding `O=C(O)c1cc2cc(S(=O)(=O)NCc3ccccc3)ccc2n1Cc1ccccc1`, in [1], the inhibition is 42%. On to `CCCN(CCC)S(=O)(=O)c1ccc(C(=O)O)cc1` [PROBENECID], for which the pIC50 on Pannexin-1 is 3.82. For the compound `O=C(O)c1ccc(CN(Cc2ccc(C(=O)O)cc2)S(=O)(=O)c2ccc3c(c2)cc(C(=O)O)n3Cc2ccc(C(=O)O)cc2)cc1`, in assay [1], the inhibition was 79%.

`O=C(O)c1ccc(CCn2cc(C(=O)O)c3cc([N+](=O)[O-])ccc32)cc1`: in assay [1], the inhibition is 73%.

As for `O=C(O)c1cc2cc([N+](=O)[O-])ccc2n1CCc1ccccc1`, the inhibition in [1] stood at 56.3%.

`O=C(O)c1cc2cc(S(=O)(=O)N(Cc3ccccc3)Cc3ccccc3)ccc2n1Cc1ccccc1`: the inhibition in assay [1] was 41%; in assay [2] it was 0%; in [3] it was 20%. With `O=C(O)c1ccc(Cn2c(C(=O)O)cc3cc(S(=O)(=O)N(Cc4ccccc4)Cc4ccccc4)ccc32)cc1`, the inhibition in [1] was 100%; in assay [2], 61.8%; in assay [3], 0%. On Pannexin-1, the pIC50 was 6.60. In the case of `O=C(O)c1cc2cc([N+](=O)[O-])ccc2n1Cc1ccccc1`, the inhibition in [1] amounted to 51.3%. Consider `O=C(O)c1cn(CCCCCc2ccccc2)c2ccc([N+](=O)[O-])cc12`, for which, in assay [1], the inhibition came to 32.3%. Take `NS(=O)(=O)c1ccc2c(c1)cc(C(=O)O)n2Cc1ccccc1`: the inhibition in [1] amounted to 29.3%; in assay [2], 15%; in [3], 15%. Turning to `O=C(O)c1cn(Cc2ccccc2)c2ccc(N(Cc3ccccc3)Cc3ccccc3)cc12`, the inhibition in assay [1] stood at 19.5%. Still for that read-out and setting: to `O=C(O)c1cn(CCCCc2ccccc2)c2ccc([N+](=O)[O-])cc12` belongs 65.7%. In the case of `O=C(O)c1ccc(CNS(=O)(=O)c2ccc3c(c2)cc(C(=O)O)n3Cc2ccc(C(=O)O)cc2)cc1`, the inhibition in [1] is 100%; in [2], 0%; in [3], 0%. The pIC50 on Pannexin-1 was 6.10. Besides, the result in the assay filed under Mus musculus [4] and in the assay listed under Mus musculus [5] was Active.

`O=C(O)c1ccc(Cn2c(C(=O)O)cc3cc([N+](=O)[O-])ccc32)cc1`: the inhibition in [1] was found to be 61%. For the same compound, the pIC50 at Pannexin-1 was 5.31. Turning to `O=C(O)c1cn(CCCc2ccccc2)c2ccc([N+](=O)[O-])cc12`, the inhibition in [1] came out at 71%; in assay [2] it was 0%; in [3] it was 0%. In addition, the pIC50 at Pannexin-1 is 4.91. Also, the result with Mus musculus [6] and in the assay filed under Mus musculus [7] was Active. `CCN(Cc1cccc(S(=O)(=O)O)c1)c1ccc(C(=C2C=CC(=[N+](CC)Cc3cccc(S(=O)(=O)O)c3)C=C2)c2ccccc2S(=O)(=O)[O-])cc1`: at Pannexin-1, the pIC50 is 6.57. As to `NS(=O)(=O)c1ccc2c(c1)cc(C(=O)O)n2Cc1ccc(C(=O)O)cc1`, in assay [1], the inhibition was 61.7%. Turning to `O=C(O)c1ccc(CCn2c(C(=O)O)cc3cc([N+](=O)[O-])ccc32)cc1`, the inhibition in assay [1] was 31.7%. For `O=C(O)c1cn(CCc2ccccc2)c2ccc([N+](=O)[O-])cc12`, the inhibition in assay [1] is 52.7%.

For `O=C(O)c1ccc(Cn2cc(C(=O)O)c3cc([N+](=O)[O-])ccc32)cc1`, the inhibition in assay [1] worked out at 54%.

Consider `O=C(O)c1cc2cc(N(Cc3ccccc3)Cc3ccccc3)ccc2n1Cc1ccccc1`, for which the inhibition in assay [1] turned out to be 0%. The result in the assay listed under Mus musculus [8] was inactive. Regarding `O=C(O)c1cc2cc(S(=O)(=O)N(CCc3ccccc3)Cc3ccccc3)ccc2n1CCc1ccccc1`, the inhibition in [1] was found to be 37.3%. Still for that read-out and setting: with `O=C(O)c1cc2cc(S(=O)(=O)NCCc3ccccc3)ccc2n1CCc1ccccc1` the figure was 57.7%. As for `O=C(O)c1cc([N+](=O)[O-])ccc1NCCCc1ccccc1` [5-NITRO-2-PHENYLPROPYLAMINOBENZOIC ACID [NPPB]], the pIC50 at Pannexin-1 was 4.30.

One may read the inhibition as the drop in the measured response relative to a control, in per cent. Broadly, the pIC50 is the negative decadic logarithm of the IC50, by convention in mol/L.

The values are drawn from ChEMBL document CHEMBL4831489, “Design and synthesis of the first indole-based blockers of Panx-1 channel” (Eur J Med Chem, 2021).
